# Data reported in ChEMBL document CHEMBL1221392, “Synthesis and cytotoxic potential of heterocyclic cyclohexanone analogues of curcumin” (Bioorg Med Chem, 2010).
# Activity calls are given as the source filed them. The calls are words filed in the database; no cut-off is given here.
# What was measured:
# [1] = Inhibition of NF-kappaB activation in human K562 cells; assay type: cell-based
# How it was run: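 K562 cells electroporated with 5 µg each of a 5× NF-κB-site firefly luciferase reporter and a Renilla phRG-TK plasmid per 2.5 × 10⁶ cells. After 24 h they were resuspended at 1 × 10⁶/ml in RPMI 1640 with 0.1% FCS. Cells were then incubated 30 min before a concentration series was added. Read-out by dual luciferase; IC₅₀ reported.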
# MDA-MB-231 [2] = assay: Cytotoxicity against human MDA-MB-231 cells after 5 days by SRB assay; details: MDA-MB-231, 5 days
# MDA-MB-231 [3] = assay: Induction of apoptosis in human MDA-MB-231 cells assessed as increase in number of apoptotic cells at 2 to 3 uM after 18 hrs by FACScalibur flow cytometry; assay type: functional
# MDA-MB-231 [4] = assay: Induction of apoptosis in human MDA-MB-231 cells assessed as increase in number of apoptotic cells at 1 uM by FACScalibur flow cytometry; assay type: functional, cell-based
# How it was run: (§1)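 Cells seeded at 2 × 10⁵/well in DMEM/HamF12 with 5% FBS and antibiotics, then treated for 12, 18, 24 or 36 h against a 0.1% DMSO vehicle. Staining was Annexin-V-FLUOS/propidium iodide, read by flow cytometry, as apoptotic cells % of total. Mean ± SEM from three independent experiments in triplicate, two-way ANOVA with Bonferroni post-test.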
# SK-BR-3 = assay: Cytotoxicity against human SKBR3 cells after 5 days by SRB assay; details: SK-BR-3, 5 days
# MDA-MB-468 = assay: Cytotoxicity against human MDA-MB-468 cells after 5 days by SRB assay; details: MDA-MB-468, 5 days
# MDA-MB-231 [5] = assay: Induction of apoptosis in human MDA-MB-231 cells assessed as increase in number of apoptotic cells at 2 to 3 uM after 36 hrs by FACScalibur flow cytometry; assay type: functional
# MDA-MB-231 [6] = assay: Induction of apoptosis in human MDA-MB-231 cells assessed as increase in number of apoptotic cells at 2 uM by FACScalibur flow cytometry; assay type: functional, cell-based; how it was run: as §1
IC50 [1] [µM],Compound,EC50 (MDA-MB-231 [2]) [µM],other results
> 200,COc1ccc(OC)c(/C=C2\CCC/C(=C\c3cc(OC)ccc3OC)C2=O)c1,> 10,–
6.3,COc1ccc(OC)c(/C=C2\CN(C)C/C(=C\c3cc(OC)ccc3OC)C2=O)c1,1.1,IC50 (SK-BR-3): 1.1 µM; EC50 (MDA-MB-468): 1.1 µM
34,O=C1/C(=C/c2cccnc2)CC/C1=C\c1cccnc1,8.6,–
0.8,CN1C/C(=C\c2cccnc2)C(=O)/C(=C/c2cccnc2)C1,2.1,–
2.5,O=C1/C(=C/c2ccncc2)CCC/C1=C\c1ccncc1,1.1,Activity (MDA-MB-231 [3]): <20%; Activity (MDA-MB-231 [5]): 40%; IC50 (SK-BR-3): 0.2 µM; EC50 (MDA-MB-468): 1.9 µM
1,CN1C/C(=C\c2ccncc2)C(=O)/C(=C/c2ccncc2)C1,0.8,Activity (MDA-MB-231 [6]): Active; IC50 (SK-BR-3): 0.6 µM; EC50 (MDA-MB-468): 0.5 µM
48,Cn1ccnc1/C=C1\CCC/C(=C\c2nccn2C)C1=O,1.9,–
15,COc1cc(/C=C/C(=O)CC(=O)/C=C/c2ccc(O)c(OC)c2)ccc1O [CURCUMIN],7.6,IC50 (SK-BR-3): 2.4 µM; EC50 (MDA-MB-468): 9.7 µM

# The remaining lines, values behind:
Compound,IC50 [1] [µM],EC50 (MDA-MB-231 [2]) [µM],other results
COc1cc(F)c(/C=C2\CN(C)C/C(=C\c3cc(OC)c(OC)cc3F)C2=O)cc1OC,4,3.8,–
O=C1/C(=C/c2cccnc2)CCC/C1=C\c1cccnc1,2.5,1.5,Activity (MDA-MB-231 [3]): <20%
COc1cc(/C=C2\CN(C)C/C(=C\c3cc(OC)c(OC)c(OC)c3)C2=O)cc(OC)c1OC,0.9,0.3,Activity (MDA-MB-231 [4]): Active; IC50 (SK-BR-3): 0.4 µM; EC50 (MDA-MB-468): 0.3 µM
CN1C2CCC1/C(=C\c1ccncc1)C(=O)/C2=C/c1ccncc1,1.5,1.1,IC50 (SK-BR-3): 0.7 µM; EC50 (MDA-MB-468): 0.6 µM
O=C1/C(=C/c2cccs2)CCC/C1=C\c1cccs1 [TENYLIDONE],> 200,> 30,–
O=C1/C(=C/c2cccnc2F)CCC/C1=C\c1cccnc1F,3.8,3.2,–
Cn1cccc1/C=C1\CCC/C(=C\c2cccn2C)C1=O,> 200,> 30,–
CN1C/C(=C\c2cccs2)C(=O)/C(=C/c2cccs2)C1,> 200,> 30,–
COc1cc(/C=C2/C(=O)/C(=C/c3cc(OC)c(OC)c(OC)c3)C3CCC2N3C)cc(OC)c1OC,> 200,> 30,–
COc1cc(/C=C2\CCC/C(=C\c3cc(OC)c(OC)c(OC)c3)C2=O)cc(OC)c1OC,–,> 30,–
CN1C2CCC1/C(=C\c1cccnc1)C(=O)/C2=C/c1cccnc1,4,12.9,–
O=C1/C(=C/c2ccnc(F)c2)CCC/C1=C\c1ccnc(F)c1,2.2,3.3,–
COc1cc(/C=C2\CCC/C(=C\c3ccc(O)c(OC)c3)C2=O)ccc1O [CYCLOVALONE],10,2.6,–
CN1C/C(=C\c2nccn2C)C(=O)/C(=C/c2nccn2C)C1,47,> 30,–
